Our source for the AUC(0-inf), IC50 and MIC values is ChEMBL document CHEMBL4354828, “Discovery of Taniborbactam (VNRX-5133): A Broad-Spectrum Serine- and Metallo-β-lactamase Inhibitor for Carbapenem-Resistant Bacterial Infections” (J Med Chem, 2020).

A short description of data set [1]: AUC (infinity) in mouse at 10 mg/kg, iv after 1 to 6 hrs by LC-MS/MS analysis. It counts as ADME, organism-based. Set-up: dose 10 mg/kg, time infinity, route intravenous. The following applies: in vivo.
A short description of data set [2]: Inhibition of bacterial OXA-48 using nitrocefin as substrate preincubated for 15 mins followed by susbtrate addition and measured after 10 mins by spectrophotometric method. Set-up: species or system Bacteria.
The nature of data set [3]: Inhibition of bacterial KPC-2 using imipenem as substrate preincubated for 15 mins followed by susbtrate addition and measured after 10 mins by spectrophotometric method. More on the design: species or system Bacteria.
For data set [4], the system named is Escherichia coli. As to the kind of experiment: Inhibition of NDM-1/CMY-6/OXA-1 in Escherichia coli CDC-0055 assessed as meropenem antibacterial activity at 4 ug/ml after 16 to 20 hrs by CLSI-based microbroth dilution method (reference value: […] ug/ml).
Data set [5] has as its system Klebsiella pneumoniae. Briefly: Inhibition of KPC-2/SHV12/TEM-1 in Klebsiella pneumoniae CDC-0361 assessed as piperacillin antibacterial activity at 16 ug/ml after 16 to 20 hrs by CLSI-based microbroth dilution method (Rvb > […] ug/ml).
The subject of data set [6] is Klebsiella pneumoniae ATCC BAA-1705. Briefly: Inhibition of KPC-2 in Klebsiella pneumoniae ATCC BAA 1705 assessed as meropenem antibacterial activity at 4 ug/ml after 16 to 20 hrs by CLSI-based microbroth dilution method (reference value: […] ug/ml).
Data set [7] in a line: Inhibition of bacterial IMP-1 using nitrocefin as substrate preincubated for 15 mins followed by susbtrate addition and measured after 10 mins by spectrophotometric method. Set-up: species or system Bacteria.
The subject of data set [8] is Klebsiella pneumoniae. As to the kind of experiment: Inhibition of VIM-27/CTX-M-15/SHV-11/OXA-1 in Klebsiella pneumoniae CDC-0040 assessed as cefepime antibacterial activity at 8 ug/ml after 16 to 20 hrs by CLSI-based microbroth dilution method.
Data set [9] concerns Klebsiella pneumoniae. Briefly: Inhibition of KPC-2/SHV12/TEM-1 in Klebsiella pneumoniae CDC-0361 assessed as cefepime antibacterial activity at 8 ug/ml after 16 to 20 hrs by CLSI-based microbroth dilution method (reference value: […] ug/ml).
Data set [10] concerns Escherichia coli. Briefly: Inhibition of NDM-1/CMY-6/OXA-1 in Escherichia coli CDC-0055 assessed as cefepime antibacterial activity at 8 ug/ml after 16 to 20 hrs by CLSI-based microbroth dilution method. The procedure, abridged: (§1)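 MDR β-lactamase-producing Gram-negative clinical isolates. […] MIC was reported as the inhibitor concentration that restores the partner's antibacterial activity.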

Data set [11] deals with Pseudomonas aeruginosa. Briefly: Inhibition of VIM in Pseudomonas aeruginosa CDC-0457 assessed as piperacillin antibacterial activity at 16 ug/ml after 16 to 20 hrs by CLSI-based microbroth dilution method.
The nature of data set [12]: Inhibition of bacterial AmpC using nitrocefin as substrate preincubated for 15 mins followed by susbtrate addition and measured after 10 mins by spectrophotometric method. Set-up: species or system Bacteria.
Data set [13] has as its system Klebsiella pneumoniae ATCC BAA-1705. As to the kind of experiment: Inhibition of KPC-2 in Klebsiella pneumoniae ATCC BAA 1705 assessed as piperacillin antibacterial activity at 16 ug/ml after 16 to 20 hrs by CLSI-based microbroth dilution method (Rvb > […] ug/ml).
The test system of data set [14] is Escherichia coli. As to the kind of experiment: Inhibition of NDM in Escherichia coli CDC-0452 assessed as meropenem antibacterial activity at 4 ug/ml after 16 to 20 hrs by CLSI-based microbroth dilution method (reference value: […] ug/ml).
For data set [15], the system named is Pseudomonas aeruginosa. As to the kind of experiment: Inhibition of KPC-2/PDC-42 in Pseudomonas aeruginosa CDC-0356 assessed as piperacillin antibacterial activity at 16 ug/ml after 16 to 20 hrs by CLSI-based microbroth dilution method (Rvb > […] ug/ml).
The test system of data set [16] is Escherichia coli. As to the kind of experiment: Inhibition of NDM in Escherichia coli CDC-0452 assessed as piperacillin antibacterial activity at 16 ug/ml after 16 to 20 hrs by CLSI-based microbroth dilution method (Rvb > […] ug/ml).
A short description of data set [17]: Inhibition of bacterial CTX-M-15 using cefotaxime as substrate preincubated for 15 mins followed by susbtrate addition and measured after 10 mins by spectrophotometric method. Set-up: species or system Bacteria.
Data set [18] can be described thus: Inhibition of bacterial OXA-1 using nitrocefin as substrate preincubated for 15 mins followed by susbtrate addition and measured after 10 mins by spectrophotometric method. More on the design: species or system Bacteria.
Data set [19] relates to Klebsiella pneumoniae. Briefly: Inhibition of VIM-27/CTX-M-15/SHV-11/OXA-1 in Klebsiella pneumoniae CDC-0040 assessed as meropenem antibacterial activity at 4 ug/ml after 16 to 20 hrs by CLSI-based microbroth dilution method.
The nature of data set [20]: Inhibition of bacterial CMY-2 using nitrocefin as substrate preincubated for 15 mins followed by susbtrate addition and measured after 10 mins by spectrophotometric method. Set-up: species or system Bacteria.
The subject of data set [21] is Klebsiella pneumoniae. As to the kind of experiment: Inhibition of OXA-232/OXA-9/TEM-1A/CTX-M-15/OXA-1 in Klebsiella pneumoniae CDC-0066 assessed as cefepime antibacterial activity at 8 ug/ml after 16 to 20 hrs by CLSI-based microbroth dilution method (Rvb > […] ug/ml).
The subject of data set [22] is Escherichia coli. Briefly: Inhibition of NDM-1/CMY-6/OXA-1 in Escherichia coli CDC-0055 assessed as piperacillin antibacterial activity at 16 ug/ml after 16 to 20 hrs by CLSI-based microbroth dilution method. In a few lines:
as §1

Data set [23] relates to Pseudomonas aeruginosa. As to the kind of experiment: Inhibition of KPC-2/PDC-42 in Pseudomonas aeruginosa CDC-0356 assessed as cefepime antibacterial activity at 8 ug/ml after 16 to 20 hrs by CLSI-based microbroth dilution method (Rvb > […] ug/ml).
Data set [24] in a line: Inhibition of bacterial VIM-2 using nitrocefin as substrate preincubated for 15 mins followed by susbtrate addition and measured after 10 mins by spectrophotometric method. More on the design: species or system Bacteria. In a few lines: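 Purified β-lactamase inhibition. IC50 values are the average of duplicates unless otherwise indicated.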
Data set [25] deals with Pseudomonas aeruginosa. As to the kind of experiment: Inhibition of VIM in Pseudomonas aeruginosa CDC-0457 assessed as cefepime antibacterial activity at 8 ug/ml after 16 to 20 hrs by CLSI-based microbroth dilution method.
The nature of data set [26]: Inhibition of bacterial NDM-1 using cefepime as substrate preincubated for 15 mins followed by susbtrate addition and measured after 10 mins by spectrophotometric method. Set-up: species or system Bacteria.
Data set [27] in a line: Inhibition of bacterial SHV-5 using cefotaxime as substrate preincubated for 15 mins followed by susbtrate addition and measured after 10 mins by spectrophotometric method. More on the design: species or system Bacteria.
Data set [28] deals with Escherichia coli. As to the kind of experiment: Inhibition of NDM in Escherichia coli CDC-0452 assessed as cefepime antibacterial activity after 16 to 20 hrs by CLSI-based microbroth dilution method (reference value: […] ug/ml).
Data set [29] has as its system Pseudomonas aeruginosa. Briefly: Inhibition of VIM in Pseudomonas aeruginosa CDC-0457 assessed as meropenem antibacterial activity at 4 ug/ml after 16 to 20 hrs by CLSI-based microbroth dilution method.
The test system of data set [30] is Klebsiella pneumoniae. As to the kind of experiment: Inhibition of OXA-232/OXA-9/TEM-1A/CTX-M-15/OXA-1 in Klebsiella pneumoniae CDC-0066 assessed as piperacillin antibacterial activity at 16 ug/ml after 16 to 20 hrs by CLSI-based microbroth dilution method (Rvb > […] ug/ml).
Data set [31] relates to Klebsiella pneumoniae. Briefly: Inhibition of KPC-2/SHV12/TEM-1 in Klebsiella pneumoniae CDC-0361 assessed as meropenem antibacterial activity at 4 ug/ml after 16 to 20 hrs by CLSI-based microbroth dilution method (reference value: […] ug/ml).
For data set [32], the system named is Klebsiella pneumoniae. As to the kind of experiment: Inhibition of VIM-27/CTX-M-15/SHV-11/OXA-1 in Klebsiella pneumoniae CDC-0040 assessed as piperacillin antibacterial activity at 16 ug/ml after 16 to 20 hrs by CLSI-based microbroth dilution method.
The test system of data set [33] is Pseudomonas aeruginosa. As to the kind of experiment: Inhibition of KPC-2/PDC-42 in Pseudomonas aeruginosa CDC-0356 assessed as meropenem antibacterial activity at 4 ug/ml after 16 to 20 hrs by CLSI-based microbroth dilution method (reference value: […] ug/ml).
The test system of data set [34] is Klebsiella pneumoniae. Briefly: Inhibition of OXA-232/OXA-9/TEM-1A/CTX-M-15/OXA-1 in Klebsiella pneumoniae CDC-0066 assessed as meropenem antibacterial activity at 4 ug/ml after 16 to 20 hrs by CLSI-based microbroth dilution method (reference value: […] ug/ml).

Values after ≈ are worked out from the molar mass of the structure shown. Some results are limits rather than exact numbers.

`CO/N=C(\C(=O)N[C@@H]1C(=O)N2C(C(=O)[O-])=C(C[N+]3(C)CCCC3)CS[C@H]12)c1csc(N)n1` gave an AUC(0-inf) in data set [1] of 15800 ng·h/mL.

For the compound `O=C(O)C[C@@H]1CC[C@H](NC(=O)Cc2cccs2)B(O)O1` [VABORBACTAM], the IC50 in [2] was 38800 nM; in [3], 100 nM; in data set [7], more than 100000 nM; in [12], 90 nM; in [17], 420 nM; in data set [18], 7900 nM. Also, the IC50 in [20] was 220 nM; in data set [24], more than 100000 nM; in data set [26], more than 100000 nM; in data set [27], 440 nM. Further, the MIC with Escherichia coli [4] is more than 16 µg/mL; with Klebsiella pneumoniae [5], more than 16 µg/mL; in data set [6] it was 0.03 µg/mL (≈ 0.101 µM); in the data set on Klebsiella pneumoniae [8] it was more than 16 µg/mL; with Klebsiella pneumoniae [9], more than 16 µg/mL; with Escherichia coli [10], more than 16 µg/mL. In addition, the MIC (with Pseudomonas aeruginosa [11]; in data set [13]; with Escherichia coli [14]; with Pseudomonas aeruginosa [15]; in the data set on Escherichia coli [16]; in the data set with Klebsiella pneumoniae [19]) was more than 16 µg/mL throughout. Also, the MIC in the data set on Klebsiella pneumoniae [21], in the data set with Escherichia coli [22], in the data set on Pseudomonas aeruginosa [23], in the data set with Pseudomonas aeruginosa [25], with Escherichia coli [28] and with Pseudomonas aeruginosa [29] was more than 16 µg/mL throughout. Further, the MIC in the data set on Klebsiella pneumoniae [30] was more than 16 µg/mL; in the data set with Klebsiella pneumoniae [31], 0.06 µg/mL (≈ 0.202 µM); with Klebsiella pneumoniae [32], more than 16 µg/mL; in the data set on Pseudomonas aeruginosa [33], 8 µg/mL (≈ 26.9 µM); in the data set with Klebsiella pneumoniae [34] it was more than 16 µg/mL.
